Measurements from different studies.
Compare with care: the assays were run in different laboratories.

| SMILES | test | system | setting | solubility |
| --- | --- | --- | --- | --- |
| CCCCOC(=O)c1ccc(O)cc1 | – | PBS | pH 7.4 | 310 µg/mL |
| CCOc1ccc2cc(-c3nn(C4CCCCC4)c(N)c3C(N)=O)cnc2c1 | – | PBS | pH 6.5, 25 °C | 34.3 µM |
| NC1CCN(c2nccc3[nH]c(-c4cccc(OC(F)(F)F)c4)nc23)CC1 | shake flask | aqueous buffer | pH 6.5 | > 200 µM |
| Cc1ccc(F)cc1Nc1nc(NCc2ccccc2)c2ccccc2n1 | – | aqueous buffer | pH 6.2 | 0.07 µg/mL |
| Cl.c1ccc(Cn2c(N3CCNCC3)nc3cc(-c4cc[nH]n4)ccc32)cc1 | shake flask | aqueous buffer | 20 h, pH 6.5, 25 °C | 195 µM |
| CCCCCCN1CCCC1=O | – | PBS | 48 h, pH 7.4, 25 °C | 79000 µM |
| COc1cc(NC(=O)c2ccc(C3=CCN(C(=N)N)CC3)c(F)c2)ccc1C1=CCN(C(=N)N)CC1 | shake flask | aqueous buffer | pH 7.4 | 1210 µg/mL |
| CCOc1ccc2cc(-c3nn(CC(C)(C)CO)c(N)c3C(N)=O)cnc2c1 | – | PBS | pH 6.5, 25 °C | > 100 µM |
| Cc1cc(Nc2ccc(Cl)cc2)n2nc(C(C)C)nc2n1 | nephelometry | aqueous buffer | pH 6.5 | 83 to 170 µM |
| Nc1cccc(S(=O)(=O)N2CCN(S(=O)(=O)c3ccc4c(c3)OCCO4)CC2)c1 | – | aqueous buffer | – | 4.1 µg/mL |
| COc1cccc(OC)c1-c1nc(C(=O)N[C@@H](CC(C)C)C(=O)O)cn1-c1cccc2ccccc12 | – | aqueous buffer | pH 7.4 | > 145 µg/mL |
| O=C(O)c1ccc(-c2nnc(-c3ncccn3)nn2)cc1 | – | water | – | ≤ 200 µM |
| COc1cccc2c(NCc3ccccc3)nc(N3CCNc4ccccc43)nc12 | – | aqueous buffer | pH 6.2 | 10.2 µg/mL |
| CCC(F)(F)c1nc2nc(C)cc(Nc3ccc(S(F)(F)(F)(F)F)cc3)n2n1 | nephelometry | aqueous buffer | pH 6.5 | 15 to 30 µM |
| Cc1ccc(Nc2nc(NCc3ccccc3)c3ccccc3n2)cc1F | – | aqueous buffer | pH 6.2 | 0.04 µg/mL |
| Cc1cc(Nc2ccc(C(F)(F)F)cc2)n2nc(C3CC3)nc2n1 | nephelometry | aqueous buffer | pH 6.5 | 38 to 75 µM |
| CC(=O)N1CCN(c2ccc(OCC3COC(Cn4ccnc4)(c4ccc(Cl)cc4Cl)O3)cc2)CC1 (stereo not shown) | – | PBS | pH 7.4 | 55.6 µM |
| Cc1cc(F)cc(Nc2nc(NCc3ccccc3)c3ccccc3n2)c1 | – | aqueous buffer | pH 7.4 | < 0.01 µg/mL |
| CC(=O)N[C@@H](CC(N)=O)C(=O)N[C@@H](CC(N)=O)C(=O)N[C@@H](CC(C)C)C(=O)N[C@H]1CSSC[C@@H](C(=O)N[C@H](C(N)=O)[C@@H](C)O)NC(=O)[C@H](CCCNC(=N)N)NC(=O)[C@H](Cc2c[nH]cn2)NC(=O)[C@H](C)NC(=O)CNC(=O)[C@H](Cc2c[nH]c3ccccc23)NC(=O)[C@H](CC(=O)O)NC(=O)[C@H](CCC(N)=O)NC(=O)[C@H](Cc2c[nH]c3ccccc23)NC(=O)[C@H](C(C)C)NC1=O | – | PBS | pH 7.4 | 3920 µg/mL |
| COCc1nc2nc(C)cc(Nc3ccc(C(F)(F)F)cc3)n2n1 | nephelometry | aqueous buffer | pH 6.5 | 150 to 300 µM |
| Cc1cc2c(cc1C)[n+](Cc1ccc3ccccc3n1)cn2Cc1ccc2ccccc2n1.[Cl-] | – | water | – | > 500 µg/mL |
| COc1cc(C(=O)O)cc(OC)c1O | – | water | 72 h, 25 °C | 7400 µM |
| Clc1ccc2c(c1)nc(NCCN1CCOCC1)n2Cc1ccccc1 | shake flask | aqueous buffer | 20 h, pH 6.5, 25 °C | 53 µM |
| COc1cc(OC)cc(N(CCNC(C)C)c2ccc3ncc(-c4cnn(C)c4)nc3c2)c1 | – | aqueous buffer | pH 9.61 | 1 µg/mL |
| [Br-].c1ccc(-c2n(Cc3ccc4ccccc4c3)cc[n+]2Cc2ccc3ccccc3c2)cc1 | – | water | – | < 500 µg/mL |
| Cc1ccc(S(=O)(=O)NCc2ccc(C(=O)NCCN(Cc3ccccc3)C(C)C)cc2)cc1 | – | aqueous buffer | pH 6.2 | 0.12 µg/mL |
| Brc1ccc2c(c1)nc(C1CCNCC1)n2Cc1ccccc1 | shake flask | aqueous buffer | 20 h, pH 6.5, 25 °C | 110 µM |
| COc1cccc2c(NCc3ccccc3)nc(-n3c(=O)oc4ccccc43)nc12 | – | aqueous buffer | pH 7.4 | < 0.01 µg/mL |

| SMILES | test | system | setting | solubility |
| --- | --- | --- | --- | --- |
| CN1CCN(CC2CCN(c3cccc4[nH]c(-c5cc(F)cc(F)c5)nc34)CC2)CC1 | shake flask | aqueous buffer | pH 6.5 | > 200 µM |
| COc1cccc(OC)c1-c1cc(C(=O)N[C@@H](CC(C)C)C(=O)O)nn1-c1ccnc2cc(Cl)ccc12 | – | aqueous buffer | pH 6.2 | > 155 µg/mL |
| CCOC(=O)C1=C(C)NC(C)=C(C(=O)OC)C1c1cccc(Cl)c1Cl (stereo not shown) | – | FaSSIF | 24 h, pH 7.4, 37 °C | 40 µg/mL |
| COc1ccnc(CNC(=O)c2cn(Cc3ccc(Cn4ccccc4=O)cc3)nc2C(F)(F)F)c1F | – | FaSSIF | 4 h, pH 6.5 | 20 µg/mL |
| CCOc1ccc2cc(-c3nn(C4CCCCCC4)c(N)c3C(N)=O)ccc2n1 | – | PBS | pH 6.5, 25 °C | 46.5 µM |
| CN1CCC(N2CCCN(c3nccc4[nH]c(-c5ccc(F)c(F)c5)nc34)CC2)CC1 | shake flask | aqueous buffer | pH 6.5 | > 200 µM |
| CSc1nc2nc(C)cc(Nc3ccc(S(F)(F)(F)(F)F)cc3)n2n1 | nephelometry | aqueous buffer | pH 6.5 | 7.8 to 15 µM |
| CCCn1nc(C(=O)N2CCCCC2)c2c1CCC(N1CCc3ccccc3C1)C2 (stereo not shown) | – | PBS | 16 h, pH 7.4 | 713 µM |
| CNC(=O)c1ccc(N(Cc2ccc(C3CCCCC3)cn2)C(=O)[C@H]2CCN2S(=O)(=O)c2c(F)c(F)c(F)c(F)c2F)cc1O | – | simulated intestinal fluid | – | 131 µg/mL |
| CCC(=O)O[C@]1(C(=O)SCF)[C@H](C)C[C@H]2[C@@H]3C[C@H](F)C4=CC(=O)C=C[C@]4(C)[C@@]3(F)[C@@H](O)C[C@@]21C | – | FaSSIF | – | 3.12 µM |
| CN(CCOc1ccc(CC2SC(=O)NC2=O)cc1)c1ccccn1 (stereo not shown) | – | aqueous buffer | pH 7.4 | ≥ 144 µM |
| O=C(Nc1c2c(cc3c1CCC3)CCC2)NS(=O)(=O)/C=C/c1nccs1 | – | PBS | 24 h, pH 6.8, 37 °C | 646 µg/mL |
| CC(C)C[C@H](NC(=O)[C@H](Cc1ccccc1)NC(=O)c1cnccn1)B(O)O | nephelometry | aqueous buffer | pH 6.8 | 50 µM |
| O=C(Nc1ccc(S(=O)(=O)N2CCC(Cl)CC2)cc1)c1ccc([N+](=O)[O-])o1 | – | aqueous buffer | pH 5 | 3.8 µg/mL |
| COC(=O)c1ccc2c(c1)nc(C1CCNCC1)n2Cc1ccccc1 | shake flask | aqueous buffer | 20 h, pH 6.5, 25 °C | 200 µM |
| CC(=O)c1cccc(OCc2cc(C(=O)N(C)[C@@H](C)c3ccccn3)no2)c1 | – | PBS | – | 96 µM |
| Clc1cccc(Nc2nc(NCc3cccc(Br)c3)c3ccccc3n2)c1 | – | aqueous buffer | pH 6.2 | 0.02 µg/mL |
| O=C(NCCN1CCCC1)c1cc(-c2ccc(CN3CCOCC3)cc2)nc2ccc(F)cc12.O=C(O)C=CC(=O)O | – | simulated gastric fluid | pH 2, 37 °C, acidic | > 6490 µM |
| OCCOc1cccc2c(NCc3ccccc3)nc(N3CCOc4ccccc43)nc12 | – | aqueous buffer | pH 5 | 21.5 µg/mL |
| CCOc1ccc2cc(-c3nn(CC(C)(C)CO)c(N)c3C(N)=O)ccc2n1 | – | PBS | pH 6.5, 25 °C | > 100 µM |
| Cc1c(N(C)C)c(=O)n(-c2ccccc2)n1C | – | PBS | pH 7.4 | 46300 µg/mL |
| O=C(O)c1ccc(-c2ccc(-c3cc4ccc(O)cc4oc3=O)cc2)cc1 | shake flask | PBS | 36 h, pH 7.4 | 52.5 µM |
| CCOC(=O)c1ccc(N)cc1 | – | PBS | pH 7.4 | 890 µg/mL |
| c1ccc(CNc2nc(N3CCNc4ccccc43)nc3ccccc23)cc1 | – | aqueous buffer | pH 7.4 | 0.02 µg/mL |
| O=C(Nc1cc(F)c(F)c(F)c1)c1ccc(F)c(S(=O)(=O)NCc2cccc(B(O)O)c2)c1 | – | aqueous buffer | pH 2 | 174 µg/mL |
| Cc1cccc(C(=O)Nc2cccc(NC(=O)c3ccccc3)c2)c1 | – | aqueous buffer | – | < 0.03 µM |
| CC(C)CC(=O)N1CCC[C@H](COc2cccc3c2C(N)=NS(=O)(=O)N3)C1 | – | aqueous buffer | pH 7.1 | 240 µM |
